According to ChEMBL document CHEMBL4251593, “Nontoxic combretafuranone analogues with high in vitro antibacterial activity” (Eur J Med Chem, 2018):

How the values were obtained:
[1] = test system: Staphylococcus epidermidis; assay: Antibacterial activity against Staphylococcus epidermidis HK6966/08 clinical isolate after 24 hrs by microdilution assay; assay type: functional; details: HK6966/08, 24 h
HL-60 [2] = assay: Induction of apoptosis in human HL60 cells assessed as caspase 3/7 activity after 24 hrs by caspase-glo luminescent assay; assay type: cell-based; details: HL-60, 24 h
How it was run: (§1)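 Cells were seeded at 500 per well in their growth media and exposed to 12 concentrations from 40 µM to 1 nM, delivered from DMSO, in triplicate. After 24 h, caspase-3/7 activity was read by Caspase-Glo luminescence. Data were normalized and ED50 was fitted by variable-slope nonlinear regression.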

K562 [3] = assay: Cytotoxicity against human K562 cells assessed as reduction in cell viability after 48 hrs by ATPlite-based luminescent assay; details: K562, 48 h
How it was run: (§2)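 Cells were grown […] with 10% FBS, glutamax, NEAA and pen/strep at 37 °C, 5% CO2. Media were DMEM for RPE-1, HepG2 and BJ (BJ plus 10 ng/ml bFGF), F-12K for PC3, and IMDM for K562/HL-60. Cells were seeded at 500 per well and dosed from DMSO at 12 concentrations, 40 µM to 1 nM, in triplicate. After 48 h, intracellular ATP was read by luminescence. ED50 was obtained by variable-slope nonlinear regression.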

Escherichia coli [4] = assay: Antibacterial activity against Escherichia coli ATCC 8739 after 48 hrs by microdilution assay; assay type: functional; details: ATCC 8739, 48 h
How it was run: (§3)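 Broth microdilution in Mueller-Hinton medium buffered to pH 7.4 (±0.2), with DMSO as diluent at no more than 2% final. Compounds were tested as 2-fold serial dilutions from 2000 to 0.488 µmol/l. The inoculum was 0.5 McFarland (1.5×10^8 cfu/ml). Plates were held at 37 °C and read visually at 24 and 48 h. MIC was taken as 95% growth inhibition versus control, determined twice in duplicate.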

Pseudomonas aeruginosa [5] = assay: Antibacterial activity against Pseudomonas aeruginosa ATCC 9027 after 48 hrs by microdilution assay; assay type: functional; details: ATCC 9027, 48 h; how it was run: as §3
BJ = assay: Cytotoxicity against human BJ cells assessed as reduction in cell viability after 48 hrs by ATPlite-based luminescent assay; how it was run: as §2
HepG2 [6] = assay: Cytotoxicity against human HepG2 cells assessed as reduction in cell viability after 48 hrs by ATPlite-based luminescent assay; details: HepG2, 48 h; how it was run: as §2
[7] = test system: Staphylococcus epidermidis; assay: Antibacterial activity against Staphylococcus epidermidis HK6966/08 clinical isolate after 48 hrs by microdilution assay; assay type: functional; details: HK6966/08, 48 h
Klebsiella pneumoniae [8] = assay: Antibacterial activity against Klebsiella pneumoniae HK14368/08 clinical isolate after 24 hrs by microdilution assay; assay type: functional; details: HK14368/08, 24 h
Staphylococcus aureus [9] = assay: Antibacterial activity against methicillin-resistant Staphylococcus aureus HK5996/08 clinical isolate after 48 hrs by microdilution assay; assay type: functional; details: HK5996/08, 48 h
Pseudomonas aeruginosa [10] = assay: Antibacterial activity against Pseudomonas aeruginosa ATCC 9027 after 24 hrs by microdilution assay; assay type: functional; details: ATCC 9027, 24 h; how it was run: as §3
K562 [11] = assay: Induction of apoptosis in human K562 cells assessed as caspase 3/7 activity after 24 hrs by caspase-glo luminescent assay; assay type: cell-based; details: K562, 24 h; how it was run: as §1
TERT-RPE1 [12] = assay: Cytotoxicity against human RPE1 cells assessed as reduction in cell viability after 48 hrs by ATPlite-based luminescent assay; details: RPE-1, 48 h; how it was run: as §2
Klebsiella pneumoniae [13] = assay: Antibacterial activity against Klebsiella pneumoniae HK14368/08 clinical isolate after 48 hrs by microdilution assay; assay type: functional; details: HK14368/08, 48 h
Staphylococcus aureus [14] = assay: Antibacterial activity against methicillin-resistant Staphylococcus aureus HK5996/08 clinical isolate after 24 hrs by microdilution assay; assay type: functional; details: HK5996/08, 24 h
TERT-RPE1 [15] = assay: Induction of apoptosis in human RPE1 cells assessed as caspase 3/7 activity after 24 hrs by caspase-glo luminescent assay; assay type: cell-based; details: RPE-1, 24 h; how it was run: as §1
Escherichia coli [16] = assay: Antibacterial activity against Escherichia coli ATCC 8739 after 24 hrs by microdilution assay; assay type: functional; details: ATCC 8739, 24 h; how it was run: as §3
Enterococcus sp. [17] = assay: Antibacterial activity against Enterococcus sp. HK14365/08 clinical isolate after 24 hrs by microdilution assay; assay type: functional; details: HK14365/08, 24 h
PC-3 [18] = assay: Induction of apoptosis in human PC3 cells assessed as caspase 3/7 activity after 24 hrs by caspase-glo luminescent assay; assay type: cell-based; details: PC-3, 24 h; how it was run: as §1
MCF7 = assay: Cytotoxicity against human MCF7 cells assessed as reduction in cell viability after 48 hrs by ATPlite-based luminescent assay; details: MCF7, 48 h
Staphylococcus aureus [19] = assay: Antibacterial activity against Staphylococcus aureus ATCC 6538 after 48 hrs by microdilution assay; assay type: functional; details: ATCC 6538, 48 h
Klebsiella pneumoniae [20] = assay: Antibacterial activity against Klebsiella pneumoniae HK11750/08 clinical isolate after 48 hrs by microdilution assay; assay type: functional; details: HK11750/08, 48 h
Klebsiella pneumoniae [21] = assay: Antibacterial activity against Klebsiella pneumoniae HK11750/08 clinical isolate after 24 hrs by microdilution assay; assay type: functional; details: HK11750/08, 24 h
Enterococcus sp. [22] = assay: Antibacterial activity against Enterococcus sp. HK14365/08 clinical isolate after 48 hrs by microdilution assay; assay type: functional; details: HK14365/08, 48 h
HepG2 [23] = assay: Induction of apoptosis in human HepG2 cells assessed as caspase 3/7 activity after 24 hrs by caspase-glo luminescent assay; assay type: cell-based; details: HepG2, 24 h; how it was run: as §1
HL-60 [24] = assay: Cytotoxicity against human HL60 cells assessed as reduction in cell viability after 48 hrs by ATPlite-based luminescent assay; details: HL-60, 48 h; how it was run: as §2
Staphylococcus aureus [25] = assay: Antibacterial activity against Staphylococcus aureus ATCC 6538 after 24 hrs by microdilution assay; assay type: functional; details: ATCC 6538, 24 h
PC-3 [26] = assay: Cytotoxicity against human PC3 cells assessed as reduction in cell viability after 48 hrs by ATPlite-based luminescent assay; details: PC-3, 48 h; how it was run: as §2

Cc1ccc(C2=C(c3cccc(C(F)(F)F)c3)C(=O)OC2)cc1
31.2 µM: MIC95 (Staphylococcus aureus [9]) | MIC95 (Staphylococcus aureus [14]) | MIC95 (Staphylococcus aureus [19]) | MIC95 (Staphylococcus aureus [25])
> 500 µM: MIC95 (Escherichia coli [4]) | MIC95 (Pseudomonas aeruginosa [5]) | MIC95 (Klebsiella pneumoniae [8]) | MIC95 (Pseudomonas aeruginosa [10]) | MIC95 (Klebsiella pneumoniae [13]) | MIC95 (Escherichia coli [16]) | MIC95 (Enterococcus sp. [17]) | MIC95 (Klebsiella pneumoniae [20]) | MIC95 (Klebsiella pneumoniae [21]) | MIC95 (Enterococcus sp. [22])
0.31 µM: IC50 (K562 [11])
0.29 µM: IC50 (K562 [3])
2.66 µM: IC50 (HL-60 [2])
1.33 µM: IC50 (TERT-RPE1 [12])
15.6 µM: MIC95 [1] | MIC95 [7]
0.66 µM: IC50 (HL-60 [24])
> 40 µM: IC50 (BJ) | IC50 (HepG2 [6]) | IC50 (TERT-RPE1 [15]) | IC50 (PC-3 [18]) | IC50 (HepG2 [23]) | IC50 (PC-3 [26])
19.1 µM: IC50 (MCF7)

COc1cc(OC)c(C2=C(c3ccc(OC)c(OC)c3OC)COC2=O)c(OC)c1
> 500 µM: MIC95 (Escherichia coli [4]) | MIC95 (Pseudomonas aeruginosa [5]) | MIC95 (Klebsiella pneumoniae [8]) | MIC95 (Pseudomonas aeruginosa [10]) | MIC95 (Klebsiella pneumoniae [13]) | MIC95 (Escherichia coli [16]) | MIC95 (Enterococcus sp. [17]) | MIC95 (Klebsiella pneumoniae [20]) | MIC95 (Klebsiella pneumoniae [21]) | MIC95 (Enterococcus sp. [22])
> 40 µM: IC50 (HL-60 [2]) | IC50 (BJ) | IC50 (HepG2 [6]) | IC50 (K562 [11]) | IC50 (TERT-RPE1 [12]) | IC50 (TERT-RPE1 [15]) | IC50 (PC-3 [18]) | IC50 (MCF7) | IC50 (HepG2 [23]) | IC50 (HL-60 [24]) | IC50 (PC-3 [26])
62.5 µM: MIC95 (Staphylococcus aureus [9]) | MIC95 (Staphylococcus aureus [14])
22.8 µM: IC50 (K562 [3])
125 µM: MIC95 [1] | MIC95 [7]
31.2 µM: MIC95 (Staphylococcus aureus [19]) | MIC95 (Staphylococcus aureus [25])

Cc1ccc(C2=C(c3ccc(F)cc3)C(=O)OC2)cc1
3.23 µM: IC50 (K562 [11])
> 500 µM: MIC95 (Escherichia coli [4]) | MIC95 (Pseudomonas aeruginosa [5]) | MIC95 (Klebsiella pneumoniae [8]) | MIC95 (Staphylococcus aureus [9]) | MIC95 (Pseudomonas aeruginosa [10]) | MIC95 (Klebsiella pneumoniae [13]) | MIC95 (Staphylococcus aureus [14]) | MIC95 (Escherichia coli [16]) | MIC95 (Enterococcus sp. [17]) | MIC95 (Klebsiella pneumoniae [20]) | MIC95 (Klebsiella pneumoniae [21]) | MIC95 (Enterococcus sp. [22])
125 µM: MIC95 [1] | MIC95 [7] | MIC95 (Staphylococcus aureus [19]) | MIC95 (Staphylococcus aureus [25])
7.53 µM: IC50 (HL-60 [2])
4 µM: IC50 (K562 [3])
9.34 µM: IC50 (HL-60 [24])
> 40 µM: IC50 (BJ) | IC50 (HepG2 [6]) | IC50 (TERT-RPE1 [12]) | IC50 (TERT-RPE1 [15]) | IC50 (PC-3 [18]) | IC50 (MCF7) | IC50 (HepG2 [23]) | IC50 (PC-3 [26])

O=C1OCC(c2ccc(O)c(O)c2)=C1c1ccc(O)cc1
> 40 µM: IC50 (HL-60 [2]) | IC50 (BJ) | IC50 (HepG2 [6]) | IC50 (K562 [11]) | IC50 (TERT-RPE1 [12]) | IC50 (TERT-RPE1 [15]) | IC50 (PC-3 [18]) | IC50 (MCF7) | IC50 (HepG2 [23]) | IC50 (HL-60 [24]) | IC50 (PC-3 [26])
500 µM: MIC95 [7] | MIC95 (Staphylococcus aureus [9]) | MIC95 (Enterococcus sp. [17]) | MIC95 (Staphylococcus aureus [19]) | MIC95 (Enterococcus sp. [22])
> 500 µM: MIC95 (Escherichia coli [4]) | MIC95 (Pseudomonas aeruginosa [5]) | MIC95 (Klebsiella pneumoniae [8]) | MIC95 (Pseudomonas aeruginosa [10]) | MIC95 (Klebsiella pneumoniae [13]) | MIC95 (Escherichia coli [16]) | MIC95 (Klebsiella pneumoniae [20]) | MIC95 (Klebsiella pneumoniae [21])
250 µM: MIC95 [1] | MIC95 (Staphylococcus aureus [14]) | MIC95 (Staphylococcus aureus [25])
16.2 µM: IC50 (K562 [3])
